# Cneo AK release: causes C. neoformans cell lysis. adenylate kinase release luminescence, 4 h; normalised: neutral wells 0, clomiphene wells 100. lysis activity, % at 15 µM. 360,000 tested, 0.2% active. AID 651654;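 active = mean lysis activity across replicates of at least 80%, whatever share of replicates individually reach that level; inactive = mean lysis activity below 80%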
#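 Assay system: Cryptococcus neoformans yeast cells / Dosing: single-point compound dose / Timing: 4 h at 37 °C static, read 1 h later / Measured by: luminescence of released adenylate kinase using an AK detection reagent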
# DENV2 CPE rescue: protects cells from dengue virus 2 cytopathic effect; AID 651640; 350,000 tested, 1.7% active; DENV2-infected cells, cytopathic effect rescue, plate reader; CPE inhibition, % at 9.99 µM; in the data active = CPE inhibition above about 20%, passing the limit was not always enough; inconclusive = no clear call, values can overlap the other calls; tested in BHK-21 cells
# rRNA inh HTS: inhibitors of bacterial rRNA selective over humanized ribosomes; E. coli WT GFP vs humanized-ribosome RFP mutants, fluorescence, 24 h; stronger effect = lower value; DMSO median 0, no signal -100; 350,000 tested, 1.6% active; AID 720706; GFP signal change (wild-type ribosome), % (test concentration not listed);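 active = significant combined selectivity score with lowered wild-type GFP, culture density cut under 30%, mutant RFP and density less affected; inactive = any of these conditions unmet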
# E-sel inducer: E-selectin induction on HUVECs; P16581; HUVEC E-selectin immunofluorescence imaging; normalized: neutral wells 0, TNF-alpha wells 100; activation, % at 7.58 µM; 260,000 tested, 0.37% active;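 active = mean E-selectin-positive cell signal at least 10% of the positive control, reached in at least 60% of replicates, without over 20% cell loss; inconclusive = no rule given, readout overlaps actives, possibly toxicity-flagged; inactive = the rest, including those meeting only one limit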
# Target sequence (P16581 whole entry, looked up): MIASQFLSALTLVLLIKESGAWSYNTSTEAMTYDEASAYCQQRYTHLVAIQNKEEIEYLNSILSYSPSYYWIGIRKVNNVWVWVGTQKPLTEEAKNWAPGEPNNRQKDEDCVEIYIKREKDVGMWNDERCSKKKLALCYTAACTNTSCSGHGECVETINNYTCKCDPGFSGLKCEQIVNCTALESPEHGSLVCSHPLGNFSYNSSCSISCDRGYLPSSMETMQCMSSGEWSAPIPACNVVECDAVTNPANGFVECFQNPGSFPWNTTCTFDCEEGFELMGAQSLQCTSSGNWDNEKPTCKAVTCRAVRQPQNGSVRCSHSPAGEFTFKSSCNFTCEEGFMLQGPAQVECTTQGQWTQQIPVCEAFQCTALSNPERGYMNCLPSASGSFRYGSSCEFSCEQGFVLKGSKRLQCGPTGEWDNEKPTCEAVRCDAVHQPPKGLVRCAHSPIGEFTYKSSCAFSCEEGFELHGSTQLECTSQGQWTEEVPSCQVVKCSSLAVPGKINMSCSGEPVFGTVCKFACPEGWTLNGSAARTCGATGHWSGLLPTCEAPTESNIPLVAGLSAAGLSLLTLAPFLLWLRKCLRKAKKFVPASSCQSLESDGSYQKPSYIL
#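 System: HUVEC, human umbilical vein endothelial cells; quantity: 3,000 cells/well; buffer or medium: EGM-2 medium, gelatin-coated wells; dosing: single-point compound dose; detection: immunofluorescence imaging; evaluation: % PE-positive cells; benchmarks: TNF-alpha, DMSO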
# miR122 inh: inhibitors of miR-122 in Huh7 cells; Huh7 miR-122 Renilla luciferase sensor, 48 h; neutral wells = 0, positive control = 100; activation (reporter increase), % at 12.5 µM; 340,000 tested, 0.3% active; AID 602342;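 active = mean replicate activation score at least 90 and every replicate individually at or above 90; inconclusive = only one of the two criteria met; inactive = neither criterion met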;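 note: higher luciferase means less miR-122 activity so hits act as miR-122 inhibitors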
# Hits are given with their value; 0 = inactive; ? = inconclusive; - = no result shown; ! = not active in a repeat. Sampled rows, rich in hits. Any-hit rate of the full collection: about 3.1%.
SMILES,Cneo AK release,DENV2 CPE rescue,rRNA inh HTS,E-sel inducer,miR122 inh
C[C@H](CO)N1C[C@H](C)[C@H](CN(C)Cc2ccc(C(=O)Nc3ccccc3N)cc2)Oc2ccc(NC(=O)NC3CCCCC3)cc2CC1=O,-,0,0,-,-
COc1ccc(NC(=O)N(C)C[C@H]2Oc3ccc(NC(=O)Cn4cnnn4)cc3CC(=O)N([C@@H](C)CO)C[C@@H]2C)cc1,0,56.3,0,-,0
C[C@@H]1CCCCO[C@@H](CN(C)C(=O)NC2CCCCC2)[C@@H](C)CN([C@H](C)CO)C(=O)c2cc(NS(=O)(=O)c3ccccc3)ccc2O1,0,0,0,0,0
COCCNC(=O)C[C@@H]1CC[C@@H]2[C@H](COC[C@@H](O)CN2S(=O)(=O)c2ccccc2C)O1,91,0,0,0,0
CCC(CO)Oc1cc(NC(=O)c2cccc(OC)c2)c2ncn(C(C)C)c2c1 (stereo not drawn),0,0,0,0,0
COc1ccc(-c2ccc3c(c2)O[C@H](CN(C)CC2CCOCC2)[C@H](C)CN([C@@H](C)CO)S3(=O)=O)cc1,0,0,0,0,0
CCO[C@@H]1OC(C(=O)N2CCCCCCC2)=C[C@H](c2cn(C(C)=O)c3ccccc23)[C@H]1CCCO,0,-,-,-,0
COc1ccc(C(=O)C2CCCN(Cc3ccc4nonc4c3)C2)c(OC)c1 (stereo not drawn),0,0,-28,0,0
CO[C@H]1CN(C)C(=O)c2cc(NC(=O)c3ccccc3F)ccc2OC[C@@H](C)N(C(C)=O)C[C@@H]1C,0,70,0,0,-
Cc1ccc(S(=O)(=O)N(C)c2ccccc2)cc1,0,-,-,-,0
C[C@@H]1CN([C@H](C)CO)C(=O)c2cc(NC(=O)Nc3ccc(F)cc3)ccc2O[C@@H](C)CCCCO[C@H]1CN(C)Cc1ccc(C(F)(F)F)cc1,0,0,0,-,0
C[C@@H]1CN([C@@H](C)CO)C(=O)c2cc(NC(=O)C3CC3)ccc2O[C@H]1CN(C)Cc1ccc(C(=O)O)cc1,0,0,0,0,0
Nc1ccn([C@@H]2O[C@H](C(=O)N3CCN(C(=O)C(F)(F)F)CC3)[C@@H](O)[C@H]2O)c(=O)n1,-,0,0,0,-
C[C@@H]1CN([C@H](C)CO)C(=O)c2cc(NC(=O)C3CC3)ccc2O[C@@H]1CN(C)Cc1ccc2c(c1)OCO2,0,0,0,0,0
CCCC(=O)N1CCN(c2ccc(NC(=S)NC(=O)c3cccc(C)c3)cc2)CC1,0,0,-19.8,-,-
Nc1sc(Cc2ccccc2)cc1C(=O)c1c(-c2ccccc2)[nH]c2ccccc12,-,84,0,0,-
O=C(C[C@@H]1C[C@@H]2c3cc(NC(=O)Nc4ccc(F)cc4)ccc3O[C@@H]2[C@@H](CO)O1)NCC1CC1,87,0,0,0,0
Cc1nc(C)n(C(Oc2ccc(Cl)cc2Cl)C(=O)C(C)(C)C)n1 (stereo not drawn),0,0,-18,0,0
CC1(C)N([O-])C(c2ccccc2)=C[N+](=O)C1(C)C,-,-,-,-,0
O=C(N/N=C/c1ccc(O)cc1)c1cc(C23CC4CC(CC(C4)C2)C3)[nH]n1,-,0,-32.3,-,-
Cc1noc(C)c1S(=O)(=O)Nc1ccc2c(c1)C(=O)N([C@@H](C)CO)C[C@H](C)[C@@H](CN(C)C(=O)Nc1ccccc1)O2,0,21,0,0,0
CCCNC(=O)[C@H]1[C@H](CO)[C@H]2Cn3c(ccc(C4=CCCCC4)c3=O)[C@@H]1N2CC,0,0,0,0,0
O=C(Cc1ccc(NC(=O)C2CCCN(C(=O)CCc3ccccc3)C2)cc1)Nc1cccc(C(=O)N2CCCC2)c1 (stereo not drawn),0,?,-15,0,0
C[C@H](CO)N1C[C@H](C)[C@@H](CN(C)C(=O)C2CCC2)Oc2cc(-c3cncnc3)ccc2S1(=O)=O,0,29,0,0,0
C[C@@H]1CN([C@@H](C)CO)C(=O)c2cc(NC(=O)CCCN(C)C)ccc2O[C@H]1CN(C)S(=O)(=O)c1ccc(F)cc1,0,0,0,0,0
SMILES,Cneo AK release,DENV2 CPE rescue,rRNA inh HTS,E-sel inducer,miR122 inh
CCCNC(=O)N1CC2(CN(C(=O)Cc3cccnc3)C2)c2c([nH]c3cc(OC)ccc23)[C@@H]1CO,-,0,0,0,-
C[C@H]1CN([C@@H](C)CO)C(=O)Cc2cc(NC(=O)CCCCCC(=O)Nc3ccccc3N)ccc2O[C@H]1CN(C)S(=O)(=O)c1ccc(Cl)cc1,-,-,0,0,0
Cc1cc(NN=Cc2ccccn2)nc2ccccc12,-,0,-,0,-
O=C(CSc1ncn[nH]1)c1cccc([N+](=O)[O-])c1,-,0,0,38,-
COc1ccccc1-c1ccc([C@@H]2[C@@H](C#N)N(C(=O)C3CCCCC3)[C@@H]2CO)cc1,0,0,0,0,-
C[C@H](CO)N1C[C@H](C)[C@@H](CN(C)C(=O)Nc2cccc3ccccc23)OCCCC[C@H](C)Oc2ccc(NC(=O)NC3CCCCC3)cc2C1=O,0,113,0,-,0
Cc1noc(C)c1S(=O)(=O)Nc1ccc2c(c1)C(=O)N([C@H](C)CO)C[C@H](C)[C@@H](CN(C)Cc1ccc(C(=O)O)cc1)OCCCC[C@H](C)O2,0,0,0,0,0
C[C@@H]1CN(C)C(=O)c2cccnc2O[C@H]1CN(C)C,-,-,0,-,-
COc1ccc(NC2CCCN(C(=O)c3csc(C(C)C)n3)C2)cc1OC (stereo not drawn),0,0,0,79,0
CSCCC(C(=O)NCc1ccccc1)n1c(-c2ccc3c(c2)CCO3)nc2ccccc21 (stereo not drawn),-,0,-17.1,0,-
COC(=O)CN1C(=S)N(c2ccc(F)cc2)C(=O)C1CC(=O)Nc1ccccc1 (stereo not drawn),0,0,0,0,-
C[C@@H]1CN([C@@H](C)CO)C(=O)Cc2cc(NS(=O)(=O)c3cn(C)cn3)ccc2O[C@H]1CN(C)Cc1ccc(-c2ccccc2)cc1,-,26.3,0,0,0
Cc1cccc(NC(=S)N2N=CCC2c2ccccc2)c1 (stereo not drawn),0,-,-23,-,0
CC1CCN(Cc2cc(=O)oc3ccc(C(C)C)cc23)CC1,0,0,-23,0,0
C[C@@H]1CN([C@@H](C)CO)C(=O)c2cccc(NC(=O)C3CCOCC3)c2O[C@@H]1CN(C)Cc1ccncc1,0,0,0,228.0,0
CO[C@H]1CN(C)C(=O)c2cc(NC(=O)c3ccccc3F)ccc2OC[C@H](C)N(C(C)=O)C[C@H]1C,95,-,0,0,-
C[C@H](NC(=O)C[C@H]1CC[C@H]2[C@@H](COC[C@H](O)CN2C(=O)Nc2cccc(F)c2)O1)c1ccccc1,0,0,0,0,0
CC(C)NC(=O)Nc1ccc2c(c1)C(=O)N([C@H](C)CO)C[C@@H](C)[C@H](CN(C)S(=O)(=O)c1ccc(F)cc1)OCCCC[C@@H](C)O2,0,0,0,0,0
